This is an account of results in ChEMBL document CHEMBL1145988, “A conformationally locked analogue of the anti-HIV agent stavudine. An important correlation between pseudorotation and maximum amplitude” (J Med Chem, 2003).

Structures are written as SMILES.

The target in assay [1] is Human immunodeficiency virus type 1 reverse transcriptase (Human immunodeficiency virus 1, UniProt Q72547). As to the kind of experiment: Inhibitory concentration required against Reverse transcriptase (RT). The method in brief: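 Wild-type HIV-1 RT (1.0 μg) extends -47 primer annealed to single-stranded M13mp18 DNA. Run 30 min at 37 °C, then TCA-precipitated, filtered, scintillation counted; duplicate.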

For the next assay, the system named is MT2. Put plainly: Effective concentration required to protect MT-2 cells against cytopathogenicity of HIV-1 LAI. Type of assay: functional, cell-based. To be noted: Homo sapiens. In a few lines: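 MT-2 cells (2×10^3) challenged with 100 TCID50 HIV-1 LAI and cultured with compound. MTT read-out on day 7 gives EC50 for 50% protection; run in duplicate.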
Assay [2] is described as follows: Effective concentration required to inhibit P24 antigen production in PHA-PBM cells exposed to HIV-1 LAI. The format is functional, cell-based. As to conditions: Homo sapiens, PBMC. The method in brief: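 PHA-stimulated PBM cells at 1×10^6/mL exposed to 50 TCID50 HIV-1 LAI with 10-fold serial drug dilutions, triplicate. p24 antigen measured by radioimmunoassay after 7 days of culture. EC50 set against p24 in drug-free controls.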

Assay [3] relates to CCRF-CEM. Put plainly: Effective concentration required to protect Human T-Lymphocyte (CEM) cells against cytopathogenicity of HIV-2 (ROD). The format is functional, cell-based. The method in brief:
(§1)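 CEM cells at 4.5×10^5 cells/mL infected with 100 CCID50/mL of HIV-1 or HIV-2, then mixed 1:1 with compound dilutions (final 200, 40, 8, 0.32, 0.062 μg/mL) and held at 37 °C. Syncytia counted microscopically after 4–5 days. EC50 is the concentration preventing syncytium formation by 50%.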

The test system of the next assay is MT4. As to the kind of experiment: Effective concentration required to protect MT-4 cells against cytopathogenicity of HIV-1 LAI. Type of assay: functional, cell-based. To be noted: Homo sapiens. The method in brief:
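MT-4 cells (3×10^4) exposed to 100 TCID50 HIV-1 LAI and cultured with compound. Viability read by MTT assay on day 5. EC50 taken as 50% protection against cytopathogenicity; duplicate assays.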

Assay [4] concerns CCRF-CEM. As to the kind of experiment: Cytostatic concentration required to inhibit Human T-Lymphocyte (CEM) cells proliferation caused by HIV-1 (IIIB). The format is functional. In a few lines: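 CEM cell proliferation measured; value is concentration inhibiting proliferation by 50%.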
Assay [5] deals with CCRF-CEM. As to the kind of experiment: Effective concentration required to protect Human T-Lymphocyte (CEM) cells against cytopathogenicity of HIV-1 (IIIB). Type of assay: functional, cell-based. The method in brief: as §1
Assay [6] has as its system CCRF-CEM. As to the kind of experiment: Effective concentration required to protect activity Human CEM/TK- cells against cytopathogenicity of HIV virus. Type of assay: functional, cell-based.

For `Cc1cn([C@H]2C=C[C@@H](COP(=O)(O)OP(=O)(O)OP(=O)(O)O)O2)c(=O)[nH]c1=O`, the midpoint of inhibition in assay [1], the IC50, lay at 80 nM.
For the molecule `Cc1cn([C@H]2C=C[C@]3(CO)C[C@H]23)c(=O)[nH]c1=O`, the 50% effective concentration (EC50) was 6100 nM with MT2; 60 nM in assay [2]; 1450 nM in the assay on CCRF-CEM [3]; 6900 nM in the assay on MT4; 960 nM in the assay on CCRF-CEM [5]; over 250000 nM with CCRF-CEM [6]. Besides, the half-maximal cytotoxic concentration (CC50) in the assay on CCRF-CEM [4] was over 250000 nM.
In the case of `Cc1cn([C@H]2C=C[C@@H](CO)O2)c(=O)[nH]c1=O` [STAVUDINE], the EC50 in the assay with MT2 came to 1800 nM; in assay [2], 40 nM; in the assay with CCRF-CEM [3] it was 400 nM; in the assay on MT4 it was 710 nM; with CCRF-CEM [5], 210 nM; with CCRF-CEM [6], 27000 nM. The molecule further yielded a CC50 in the assay with CCRF-CEM [4] of 93000 nM.
Take `Cc1cn([C@H]2C[C@H](N=[N+]=[N-])[C@@H](CO)O2)c(=O)[nH]c1=O` [ZIDOVUDINE]: the 50% effective concentration (EC50) in the assay with MT2 came out at 30 nM; with MT4, 20 nM.
As to `Cc1cn([C@H]2C=C[C@]3(COP(=O)(O)OP(=O)(O)OP(=O)(O)O)C[C@H]23)c(=O)[nH]c1=O`, in assay [1], the 50% inhibitory concentration (IC50) stood at 650 nM.
